sPLA2-III inh – Inhibits HGIII-sPLA2 liposome hydrolysis, primary screen; QFRET BODIPY PC-A2 liposome hydrolysis, fluorescence; inhibition, % at 12.2 µM; actives 0.56% (n = 370,000); AID 743126;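 active = inhibition above mean plus 3 SD of compounds lying within the high and low control bounds, cut at about 19% in these data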;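 note: 0% = median of test compound wells and 100% = no enzyme DMSO wells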
DAGLB inh – blocks human DAGLB lipase activity | Q8NCG7 | HEK293T DAGLB membrane lysate, EnzChek fluorogenic substrate | inhibition, % at 5.17 µM | actives 0.059% (n = 340,000); in the data active = inhibition above about 34%;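 note: 0% = enzyme with vehicle and 100% = wells lacking enzyme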
Target sequence (Q8NCG7 whole entry, looked up): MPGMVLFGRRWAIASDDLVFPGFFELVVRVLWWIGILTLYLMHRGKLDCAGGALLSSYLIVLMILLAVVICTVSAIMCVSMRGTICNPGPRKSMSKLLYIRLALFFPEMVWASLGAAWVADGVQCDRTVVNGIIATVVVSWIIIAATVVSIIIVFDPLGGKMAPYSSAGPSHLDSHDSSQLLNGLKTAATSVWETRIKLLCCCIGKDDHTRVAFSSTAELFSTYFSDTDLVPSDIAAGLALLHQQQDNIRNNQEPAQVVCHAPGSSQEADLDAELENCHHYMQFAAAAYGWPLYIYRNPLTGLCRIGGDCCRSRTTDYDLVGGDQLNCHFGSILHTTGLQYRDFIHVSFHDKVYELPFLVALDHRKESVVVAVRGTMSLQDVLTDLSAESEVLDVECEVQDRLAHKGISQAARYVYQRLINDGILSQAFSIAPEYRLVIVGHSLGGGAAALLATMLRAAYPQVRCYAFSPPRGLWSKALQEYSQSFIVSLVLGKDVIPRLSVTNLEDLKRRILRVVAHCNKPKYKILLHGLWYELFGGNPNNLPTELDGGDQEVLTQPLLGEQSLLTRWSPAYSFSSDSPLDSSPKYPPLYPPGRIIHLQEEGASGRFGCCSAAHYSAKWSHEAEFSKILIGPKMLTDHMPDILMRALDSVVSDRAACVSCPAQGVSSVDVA
PLCg1 inh – blocks human PLC-gamma1 enzyme activity. P19174. purified PLC-gamma1, fluorogenic substrate, fluorescence. inhibition, % at 12.2 µM. actives 0.84% (n = 370,000). AID 720700; in the data active = inhibition above about 9.5%
Tb MetRS inh – Trypanosoma brucei MetRS inhibition; inhibition, % at 11.9 µM; actives 0.4% (n = 360,000); AID 624268; purified T. brucei MetRS, ATP depletion, Kinase-Glo luminescence;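 active = inhibition above a per-plate cutoff of the control wells' mean inhibition plus 3 SD, cut at about 5.5% in these data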;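 note: 0% = DMSO wells median and 100% = median of wells with control inhibitor compound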
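technique = Kinase-Glo luminescence, ATP depletion format | system = purified MetRS (methionyl-tRNA synthetase) enzyme from Trypanosoma brucei | timing = 15 min preincubation, 2 h reaction, all 25 °C | evaluation = percent inhibition versus plate control medians | dosing = single dose, 11.9 µM final nominal, 0.9% final DMSO | also added = substrates ATP, L-methionine and bulk Escherichia coli tRNA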
PLC-beta3 inh – inhibitors of human phospholipase C beta3; Purified PLC-beta3, fluorogenic substrate, fluorescence; inhibition, % at 12.2 µM; AID 720704; actives 0.18% (n = 370,000); in the data active = inhibition above about 11%;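 note: 0% = median of compound wells on plate and 100% = full blocker control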
DAGLB inh conf – DAGLB (human) inhibition, confirmation screen; shares compounds with DAGLB inh; HEK293T DAGLB membrane lysate, EnzChek fluorogenic substrate; inhibition, % at 5.17 µM; actives 73% (n = 190);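 active = mean inhibition over triplicate wells above a set limit taken from the primary lipase screen, cut at about 34% in these data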;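 note: 0% = DAGLB with DMSO and 100% = wells lacking DAGLB enzyme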
Starred values were filed as active, the others as inactive; i = inactive; / = no result given. In the library only some 1.9% were active in any assay of this set; here they are far more common.

SMILES | sPLA2-III inh | DAGLB inh | PLCg1 inh | Tb MetRS inh | PLC-beta3 inh | DAGLB inh conf
O=[N+]([O-])c1cc(-c2ccccc2)cc([N+](=O)[O-])c1O | -7 | 43* | -2 | 0 | -5 | 53*
Cc1noc(C)c1COC(=O)Cc1ccc(Cl)cc1 | -5 | -6 | -2 | 0 | -2 | /
Nc1nc(-c2ccccc2)c(N=Nc2cccnc2)s1 | 15 | 51* | 7 | 0 | 1 | 50*
CN(C)c1ccc(N=Nc2ccccc2C(=O)OCC(=O)NCC2CCCCC2)cc1 | 14 | 39* | 11* | -1 | 2 | 43*
CCC(=O)NC(=S)Nc1ccc(-c2nc3ccccc3s2)cc1 | -4 | 1 | 0 | 0 | -1 | /
COc1ccc(-c2cc(C(F)(F)F)nc(SCC(=O)NCc3ccco3)n2)cc1OC | -1 | 3 | i | -2 | i | /
Cc1ccc2c(c1)NCC(C(=O)NCc1ccccc1)O2 (stereo not given) | -4 | -6 | 2 | 0 | 0 | /
O=c1cc(-c2ccccc2Cl)oc2c(NS(=O)(=O)c3cc(Cl)cc(Cl)c3O)ccc(O)c12 | / | 41* | / | 0 | / | 38*
COc1ccc(C2=NOC(C(=O)Nc3cc(C)on3)C2)cc1 (stereo not given) | -4 | 0 | 1 | 0 | 3 | /
COc1cccc(CNC(=O)[C@H]2CCCN2C(=O)[C@H]2CCCN2S(=O)(=O)c2cccc(C)c2)c1 | -6 | / | 5 | / | 2 | /
Cc1cc(N=Nc2ccccc2)c(NCC(O)C(O)C(O)CO)cc1C (stereo not given) | 9 | 45* | 2 | -1 | 4 | 43*
O=C1C(NS(=O)(=O)c2cccs2)=C(N2CCN(c3cccc(Cl)c3)CC2)C(=O)c2ccccc21 | 13 | 41* | 4 | 0 | -1 | 42*
O=C(c1ccc(F)cc1)N1CCN(C2CCCCC2)CC1 | 1 | -1 | 0 | -1 | 1 | /
Cc1ccccc1NC(=O)Cc1nc(COC(=O)c2ccc([N+](=O)[O-])cc2)cs1 | 1 | 1 | -1 | 0 | -8 | /
CN(C)c1ccc(/C=C/c2ccc3c4ccccc4ccc3[n+]2-c2ccccc2)cc1 | 44* | 35* | -33 | -2 | -54 | 61*
O=C1C(=Cc2ccco2)CCC1=Cc1ccco1 | -4 | -4 | 11* | 0 | -4 | /
COc1ccc(-c2[nH][nH]c(=O)c2NC(=O)c2ccccn2)cc1 | 14 | / | 1 | -1 | -1 | /
C/C(=N\Nc1ccc(S(N)(=O)=O)cc1[N+](=O)[O-])c1ccc2c(c1)OCO2 | 0 | 37* | 0 | 1 | 2 | 42*
O=C(NNC(=O)c1cc(-c2ccncc2)nc2ccccc12)c1ccccc1F | -11 | 1 | -1 | 0 | -3 | /
CCCOc1ccc(C(=O)NNC(=S)NC(=O)c2cc(-c3ccc(Cl)cc3)nc3ccccc23)cc1 | 2 | 39* | -6 | 0 | -11 | 90*
CCOc1cc(/C=C2\N=C(SCC)SC2=O)cc([N+](=O)[O-])c1OC(C)=O | 6 | 50* | 2 | 0 | -2 | 37*
CN(C)c1ccc(N=Nc2ccc(S(=O)(=O)O)cc2)c2ccccc12 | -40 | 48* | -4 | 0 | -5 | 52*
COc1ccc(S(=O)(=O)/N=C2\C=C(Nc3ccc(O)cc3)C(=O)c3ccccc32)cc1 | -39 | 55* | 18* | 2 | 4 | 50*
Cc1ccc(-n2c(O)c(/C=N/Nc3ccc(S(=O)(=O)N4CCOCC4)cc3[N+](=O)[O-])c3ccccc3c2=O)c(C)c1 | 3 | 35* | -142 | -1 | -147 | 46*
O=C(NCc1ccccc1)c1ccc(C(=O)NCc2ccccc2)cc1 | -2 | -2 | 5 | 0 | 1 | /
SMILES | sPLA2-III inh | DAGLB inh | PLCg1 inh | Tb MetRS inh | PLC-beta3 inh | DAGLB inh conf
O=C(CS(=O)(=O)c1ccccc1)CS(=O)(=O)c1ccccc1 | -26 | / | -12 | / | -18 | /
O=C(NC(C(=O)N/N=C/c1cccc2ccccc12)c1n[nH]c(=O)c2ccccc12)c1ccccc1 (stereo not given) | -42 | 39* | 3 | -1 | 0 | 40*
Cn1c(=O)n(Cc2ccccc2)c(=O)c2c1nc1n2CCCN1Cc1ccccc1 | 7 | 1 | 11* | -1 | 0 | /
COc1ccc(C2/C=C\CN(C(=O)c3ccc(C)cc3)[C@H](Cc3ccccc3)C(=O)N2Cc2ccc(F)cc2)cc1 (stereo not given in full) | / | 40* | / | 0 | / | 39*
CCCCCCCCCCC[C@@H](C[C@@H]1OC(=O)[C@H]1CCCCCC)OC(=O)[C@H](CC(C)C)NC=O | -9 | 49* | -2 | 0 | 2 | 86*
O=S1(=O)c2ccccc2-c2c(nnn2CC2CCCCC2)CN1C1CC1 | 1 | / | 1 | / | 0 | /
COc1ccccc1/C=N\Nc1ccccc1[N+](=O)[O-] | 12 | 35* | 2 | 0 | -7 | 37*
CCc1nc(NCCC(C)C)c2nnn(Cc3ccccc3)c2n1 | -1 | -10 | -2 | 0 | -4 | /
COC(=O)c1ccccc1NCc1cc(=O)oc2cc(O)c(O)cc12 | 13 | 48* | i | 0 | i | 34*
O=C1c2ccccc2C(=O)c2c(O)c(O)cc(O)c21 | 7 | 37* | 0 | -2 | -4 | 28
Cc1ccccc1C1CCC2(CC1)CCN(CC[C@@H](O)c1ccccc1)C2=O (stereo not given in full) | -10 | / | 4 | / | 4 | /
CCCCCCCCN1C(=O)[C@@H](CC(=O)N2CCCCC2)C[C@@]2(C(=O)OC)C1=C[C@H](C1CCCC1)O[C@@H]2C | 1 | / | 1 | / | 4 | /
COc1ccc(N/C=C2\C(=O)CCc3c2oc2cc(Cl)c(O)c(Cl)c32)cc1 | -2 | 36* | -8 | 0 | -6 | 38*
CC1CC1C(=O)N1CCC(Oc2cccnc2)CC1 (stereo not given) | -1 | / | 1 | / | 3 | /
Cc1ncc([N+](=O)[O-])n1Cc1ccccc1 | 0 | 0 | 4 | 0 | 4 | /
CNc1nc(N)c([N+](=O)[O-])c(Nc2cccc(Br)c2)n1 | 3 | / | 4 | / | 5 | /
O=C(O)c1ccc(N=N/C(=N\Nc2ccc(C(=O)O)cc2)c2ccccc2)cc1 | 0 | 39* | -1 | 0 | 0 | 29
O=C1S/C(=C\c2ccc(O)c([N+](=O)[O-])c2)C(=O)N1c1ccccc1Cl | -45 | 36* | 2 | 0 | 4 | 45*
COC(=O)C1=CC(=O)C=C(OC)[C@@]12Oc1cc(C)cc(OC)c1C2=O | 7 | / | -6 | / | -6 | /
CCCCNC(=O)NC1CCN(CC(=O)Nc2ccc3c(c2)OCCO3)CC1 | 12 | / | -1 | / | -3 | /
CCc1ccc(NC(=S)Nc2ccc(S(=O)(=O)Nc3ncccn3)cc2)cc1 | 6 | 54* | -2 | -1 | -6 | -1
COC(=O)C(N)Cc1ccc(OC)c([N+](=O)[O-])c1 (stereo not given) | -3 | 2 | 2 | 0 | -2 | /

Screening results (PubChem)
